ChEMBL document CHEMBL5696442, “Discovery of type II inhibitors of TGFβ-activated kinase 1 (TAK1) and mitogen-activated protein kinase kinase kinase kinase 2 (MAP4K2)” (J Med Chem, 2015)
Calls of active or inactive are those of the source. The rule behind the calls is not given here.

Experiments:
[1] = target: Phosphatidylinositol 4-kinase type 2-beta (Homo sapiens) (UniProt Q8TCG2); experiment: Inhibition of PI4K2B ATP labeling site in human Huh-7 cell lysate at 1 uM by KiNativ Profiling analysis relative to control; type: subcellular
[2] = target: T1, Serine/threonine-protein kinase D2 (Homo sapiens) (UniProt Q9BZL6); experiment: Inhibition of PKD2 Lys2 labeling site in human Huh-7 cell lysate at 1 uM by KiNativ Profiling analysis relative to control; type: subcellular
T1 sequence (whole entry): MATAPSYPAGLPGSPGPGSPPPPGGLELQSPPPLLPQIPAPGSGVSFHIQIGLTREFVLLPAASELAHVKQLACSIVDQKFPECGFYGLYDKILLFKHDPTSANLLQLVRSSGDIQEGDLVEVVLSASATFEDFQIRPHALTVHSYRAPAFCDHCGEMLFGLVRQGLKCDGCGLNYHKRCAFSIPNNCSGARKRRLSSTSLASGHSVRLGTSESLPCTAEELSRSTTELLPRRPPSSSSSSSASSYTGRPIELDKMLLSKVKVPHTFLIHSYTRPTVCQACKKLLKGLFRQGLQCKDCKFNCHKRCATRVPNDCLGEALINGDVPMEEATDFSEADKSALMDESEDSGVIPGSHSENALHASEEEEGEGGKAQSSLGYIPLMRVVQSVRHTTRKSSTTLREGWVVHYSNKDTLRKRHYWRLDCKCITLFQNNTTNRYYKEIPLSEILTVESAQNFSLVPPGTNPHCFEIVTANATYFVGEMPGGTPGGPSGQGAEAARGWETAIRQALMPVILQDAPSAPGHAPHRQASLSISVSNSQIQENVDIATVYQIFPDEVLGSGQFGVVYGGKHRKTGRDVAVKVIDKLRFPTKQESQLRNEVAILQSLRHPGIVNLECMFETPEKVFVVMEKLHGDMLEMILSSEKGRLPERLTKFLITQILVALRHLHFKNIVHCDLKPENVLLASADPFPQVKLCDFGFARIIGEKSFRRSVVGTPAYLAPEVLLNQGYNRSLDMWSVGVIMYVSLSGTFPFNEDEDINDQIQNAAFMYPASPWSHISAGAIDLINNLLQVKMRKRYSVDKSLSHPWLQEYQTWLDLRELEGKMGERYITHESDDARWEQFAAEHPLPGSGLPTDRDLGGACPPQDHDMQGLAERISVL

[3] = target: Casein kinase I isoform epsilon (Homo sapiens) (UniProt P49674); experiment: Inhibition of CK1e Lys2 labeling site in human Huh-7 cells at 1 uM by KiNativ Profiling analysis relative to control; type: cell-based
Chain of Casein kinase I isoform epsilon (Homo sapiens) (P49674 whole entry, looked up, canonical isoform): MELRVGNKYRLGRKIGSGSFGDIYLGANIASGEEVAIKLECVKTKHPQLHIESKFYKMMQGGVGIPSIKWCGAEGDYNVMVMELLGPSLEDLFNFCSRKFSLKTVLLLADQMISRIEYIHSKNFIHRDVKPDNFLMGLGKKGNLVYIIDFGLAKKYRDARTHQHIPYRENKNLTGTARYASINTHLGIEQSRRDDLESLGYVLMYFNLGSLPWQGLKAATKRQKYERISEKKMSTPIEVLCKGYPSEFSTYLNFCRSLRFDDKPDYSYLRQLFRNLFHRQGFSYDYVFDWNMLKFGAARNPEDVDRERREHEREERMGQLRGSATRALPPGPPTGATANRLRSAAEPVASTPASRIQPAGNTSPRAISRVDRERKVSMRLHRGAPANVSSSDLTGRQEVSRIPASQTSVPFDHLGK

[4] = Inhibition of CASK Lys1 labeling site in human Huh-7 cells at 1 uM by KiNativ Profiling analysis relative to control
[5] = target: T2, Mitogen-activated protein kinase kinase kinase 3 (Homo sapiens) (UniProt Q99759); experiment: Inhibition of MAP3K3 (unknown origin) at 10 uM by Ambit Kinomescan binding assay relative to control
T2 sequence (whole entry): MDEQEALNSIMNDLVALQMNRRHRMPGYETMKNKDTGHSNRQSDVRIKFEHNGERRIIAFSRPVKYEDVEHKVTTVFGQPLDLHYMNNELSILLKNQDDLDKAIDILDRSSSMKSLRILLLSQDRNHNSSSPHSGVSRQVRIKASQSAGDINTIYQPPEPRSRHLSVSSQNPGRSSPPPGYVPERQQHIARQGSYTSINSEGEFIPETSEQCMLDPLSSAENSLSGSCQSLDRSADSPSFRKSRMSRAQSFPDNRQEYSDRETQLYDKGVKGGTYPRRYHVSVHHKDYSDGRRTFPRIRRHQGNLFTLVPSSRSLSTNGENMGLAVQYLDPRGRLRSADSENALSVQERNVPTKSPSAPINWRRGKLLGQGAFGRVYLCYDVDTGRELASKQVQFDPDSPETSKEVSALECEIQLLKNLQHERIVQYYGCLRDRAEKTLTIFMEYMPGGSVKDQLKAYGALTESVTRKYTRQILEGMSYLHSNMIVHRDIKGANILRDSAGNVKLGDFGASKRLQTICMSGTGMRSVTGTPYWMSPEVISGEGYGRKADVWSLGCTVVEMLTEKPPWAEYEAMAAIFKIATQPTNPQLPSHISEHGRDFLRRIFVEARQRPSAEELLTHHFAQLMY

[6] = target: Macrophage-stimulating protein receptor (Homo sapiens) (UniProt Q04912); experiment: Inhibition of MST1R (unknown origin) at 10 uM by Ambit Kinomescan binding assay
[7] = target: Serine/threonine-protein kinase Nek5 (Homo sapiens) (UniProt Q6P3R8); experiment: Inhibition of NEK5 (unknown origin) at 10 uM by Ambit Kinomescan binding assay
Chain of Serine/threonine-protein kinase Nek5 (Homo sapiens) (Q6P3R8 whole entry): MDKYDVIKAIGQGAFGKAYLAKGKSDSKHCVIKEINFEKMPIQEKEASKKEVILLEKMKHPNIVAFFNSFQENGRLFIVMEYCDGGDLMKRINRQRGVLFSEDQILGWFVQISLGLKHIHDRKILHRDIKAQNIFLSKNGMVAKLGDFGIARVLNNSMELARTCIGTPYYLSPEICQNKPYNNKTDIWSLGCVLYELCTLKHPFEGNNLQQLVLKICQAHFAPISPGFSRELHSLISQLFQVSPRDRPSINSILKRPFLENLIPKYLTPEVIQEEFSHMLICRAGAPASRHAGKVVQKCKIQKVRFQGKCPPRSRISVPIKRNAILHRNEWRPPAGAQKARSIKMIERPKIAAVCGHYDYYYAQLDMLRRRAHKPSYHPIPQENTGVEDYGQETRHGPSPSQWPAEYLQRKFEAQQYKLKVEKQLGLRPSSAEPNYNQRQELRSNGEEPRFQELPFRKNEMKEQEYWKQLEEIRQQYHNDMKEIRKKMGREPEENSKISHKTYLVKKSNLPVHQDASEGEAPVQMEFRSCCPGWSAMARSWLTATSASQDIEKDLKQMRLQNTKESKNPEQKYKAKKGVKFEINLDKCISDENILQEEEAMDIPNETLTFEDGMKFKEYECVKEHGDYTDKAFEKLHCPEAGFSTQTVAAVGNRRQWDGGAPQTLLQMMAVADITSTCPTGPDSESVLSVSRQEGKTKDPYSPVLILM

[8] = target: Serine/threonine-protein kinase RIO1 (Homo sapiens) (UniProt Q9BRS2); experiment: Inhibition of RIOK1 (unknown origin) at 10 uM by Ambit Kinomescan binding assay
[9] = target: AMPK alpha1/alpha2 (Homo sapiens) (UniProt P54646+Q13131); experiment: Inhibition of AMPK alpha 1/2 K1 labeling site in human Huh-7 cells at 10 uM by KiNativ Profiling analysis relative to control; type: cell-based
Chain of AMPK alpha1/alpha2 (Homo sapiens) (P54646 whole entry, looked up): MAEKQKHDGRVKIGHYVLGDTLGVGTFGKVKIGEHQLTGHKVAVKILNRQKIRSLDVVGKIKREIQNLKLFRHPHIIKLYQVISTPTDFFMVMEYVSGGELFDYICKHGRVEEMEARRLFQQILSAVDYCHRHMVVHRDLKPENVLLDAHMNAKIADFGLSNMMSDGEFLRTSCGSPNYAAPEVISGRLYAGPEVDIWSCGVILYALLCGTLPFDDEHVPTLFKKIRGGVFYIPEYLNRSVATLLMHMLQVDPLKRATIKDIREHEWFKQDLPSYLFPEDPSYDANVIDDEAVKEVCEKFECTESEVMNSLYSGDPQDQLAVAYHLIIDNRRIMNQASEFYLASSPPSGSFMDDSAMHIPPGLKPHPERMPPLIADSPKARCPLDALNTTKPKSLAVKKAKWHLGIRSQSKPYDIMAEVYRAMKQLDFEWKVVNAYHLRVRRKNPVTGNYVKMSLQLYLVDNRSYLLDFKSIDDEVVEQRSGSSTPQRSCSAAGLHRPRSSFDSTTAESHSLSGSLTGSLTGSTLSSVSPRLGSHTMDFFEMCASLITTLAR
Chain of AMPK alpha1/alpha2 (Homo sapiens) (Q13131 whole entry, looked up): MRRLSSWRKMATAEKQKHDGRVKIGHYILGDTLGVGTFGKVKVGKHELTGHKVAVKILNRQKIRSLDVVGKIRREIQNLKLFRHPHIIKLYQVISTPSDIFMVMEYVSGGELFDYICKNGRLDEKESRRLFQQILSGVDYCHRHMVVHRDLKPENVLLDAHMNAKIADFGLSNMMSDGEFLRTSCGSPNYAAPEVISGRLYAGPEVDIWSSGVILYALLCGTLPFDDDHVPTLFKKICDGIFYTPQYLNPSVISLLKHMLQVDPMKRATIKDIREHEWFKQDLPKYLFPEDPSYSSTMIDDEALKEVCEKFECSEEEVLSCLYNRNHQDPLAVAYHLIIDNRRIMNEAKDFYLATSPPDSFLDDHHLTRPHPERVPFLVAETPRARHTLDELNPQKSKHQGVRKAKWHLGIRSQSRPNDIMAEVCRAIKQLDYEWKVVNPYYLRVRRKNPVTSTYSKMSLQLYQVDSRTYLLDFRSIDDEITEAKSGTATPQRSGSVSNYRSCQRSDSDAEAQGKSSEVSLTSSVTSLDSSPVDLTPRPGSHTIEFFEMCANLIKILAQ

[10] = target: Serine/threonine-protein kinase MARK2 (Homo sapiens) (UniProt Q7KZI7); experiment: Inhibition of MARK2 (unknown origin) at 1 uM by Ambit Kinomescan binding assay relative to control
Chain of Serine/threonine-protein kinase MARK2 (Homo sapiens) (Q7KZI7 whole entry, the tested form may be a part): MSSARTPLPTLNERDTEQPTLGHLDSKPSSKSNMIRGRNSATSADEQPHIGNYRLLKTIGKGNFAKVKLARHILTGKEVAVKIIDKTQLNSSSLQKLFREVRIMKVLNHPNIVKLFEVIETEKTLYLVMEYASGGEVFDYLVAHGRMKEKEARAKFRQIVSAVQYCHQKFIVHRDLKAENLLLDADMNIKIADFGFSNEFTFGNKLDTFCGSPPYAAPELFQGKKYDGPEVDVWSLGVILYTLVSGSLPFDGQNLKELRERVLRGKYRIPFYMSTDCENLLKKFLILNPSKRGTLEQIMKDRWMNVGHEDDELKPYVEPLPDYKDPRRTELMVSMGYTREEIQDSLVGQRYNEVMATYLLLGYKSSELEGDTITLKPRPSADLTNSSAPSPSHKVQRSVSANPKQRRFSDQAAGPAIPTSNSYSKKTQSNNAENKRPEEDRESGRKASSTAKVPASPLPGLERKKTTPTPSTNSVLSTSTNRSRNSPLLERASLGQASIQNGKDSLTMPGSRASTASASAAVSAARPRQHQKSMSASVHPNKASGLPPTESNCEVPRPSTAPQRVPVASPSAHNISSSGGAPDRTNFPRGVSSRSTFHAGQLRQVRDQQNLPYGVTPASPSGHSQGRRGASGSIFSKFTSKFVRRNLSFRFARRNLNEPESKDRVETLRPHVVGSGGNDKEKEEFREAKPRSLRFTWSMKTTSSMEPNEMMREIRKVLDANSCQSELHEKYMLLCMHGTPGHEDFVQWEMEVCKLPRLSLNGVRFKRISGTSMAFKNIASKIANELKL

[11] = target: Ribosomal protein S6 kinase alpha-2 (Homo sapiens) (UniProt Q15349); experiment: Inhibition of N-terminal RSK3 kinase domain 1 (unknown origin) at 1 uM by Ambit Kinomescan binding assay relative to control
Summary of the method: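 In vitro ATP-site competition binding assay against a panel of over 420 kinases (KinomeScan), with compound tested at 10 or 1 μM.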

[12] = target: Serine/threonine-protein kinase 38 (Homo sapiens) (UniProt Q15208); experiment: Inhibition of NDR1 Lys2 labeling site in human A-375 cells at 5 uM by KiNativ Profiling analysis relative to control; type: cell-based
Chain of Serine/threonine-protein kinase 38 (Homo sapiens) (Q15208 2-465 limits assumed): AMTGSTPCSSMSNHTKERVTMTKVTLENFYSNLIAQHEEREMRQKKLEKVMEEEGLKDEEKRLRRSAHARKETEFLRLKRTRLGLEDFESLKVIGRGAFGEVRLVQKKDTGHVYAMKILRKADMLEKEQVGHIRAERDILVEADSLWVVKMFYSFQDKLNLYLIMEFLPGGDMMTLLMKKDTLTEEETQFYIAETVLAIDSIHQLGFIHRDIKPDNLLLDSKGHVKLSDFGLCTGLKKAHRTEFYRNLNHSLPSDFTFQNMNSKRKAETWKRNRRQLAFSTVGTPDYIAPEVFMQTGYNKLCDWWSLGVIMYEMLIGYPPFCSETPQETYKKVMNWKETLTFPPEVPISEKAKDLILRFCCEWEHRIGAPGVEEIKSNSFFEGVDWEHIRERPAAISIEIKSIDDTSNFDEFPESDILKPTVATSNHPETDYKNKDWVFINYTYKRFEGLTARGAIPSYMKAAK

[13] = target: Serine/threonine-protein kinase tousled-like 2 (Homo sapiens) (UniProt Q86UE8); experiment: Inhibition of TLK2 Lys1 labeling site in human A-375 cells at 0.5 uM by KiNativ Profiling analysis relative to control; type: cell-based
Chain of Serine/threonine-protein kinase tousled-like 2 (Homo sapiens) (Q86UE8 whole entry, looked up): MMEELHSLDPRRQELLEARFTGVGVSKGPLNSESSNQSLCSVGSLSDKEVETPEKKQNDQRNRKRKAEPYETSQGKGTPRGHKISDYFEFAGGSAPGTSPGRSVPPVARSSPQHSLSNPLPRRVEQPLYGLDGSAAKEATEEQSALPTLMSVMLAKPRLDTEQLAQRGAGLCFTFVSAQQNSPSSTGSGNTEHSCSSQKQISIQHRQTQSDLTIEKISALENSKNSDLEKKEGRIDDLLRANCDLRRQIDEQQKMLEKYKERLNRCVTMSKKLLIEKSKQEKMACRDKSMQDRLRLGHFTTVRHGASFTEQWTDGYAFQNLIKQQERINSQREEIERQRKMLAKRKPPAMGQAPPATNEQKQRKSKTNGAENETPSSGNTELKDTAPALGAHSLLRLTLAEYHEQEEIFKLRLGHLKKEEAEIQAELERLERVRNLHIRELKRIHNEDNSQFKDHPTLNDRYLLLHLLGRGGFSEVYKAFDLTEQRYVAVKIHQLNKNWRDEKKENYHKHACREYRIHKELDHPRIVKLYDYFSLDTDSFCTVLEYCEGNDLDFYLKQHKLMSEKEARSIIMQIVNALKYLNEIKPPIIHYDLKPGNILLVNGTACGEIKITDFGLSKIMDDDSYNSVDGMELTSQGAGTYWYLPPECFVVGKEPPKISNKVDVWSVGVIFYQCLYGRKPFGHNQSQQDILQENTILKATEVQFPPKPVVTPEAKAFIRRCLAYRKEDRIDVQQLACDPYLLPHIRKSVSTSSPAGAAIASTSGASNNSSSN

[14] = target: Serine/threonine-protein kinase 32C (Homo sapiens) (UniProt Q86UX6); experiment: Inhibition of YANK3 Lys2 labeling site in human A-375 cells at 0.05 uM by KiNativ Profiling analysis relative to control; type: cell-based
Chain of Serine/threonine-protein kinase 32C (Homo sapiens) (Q86UX6 whole entry): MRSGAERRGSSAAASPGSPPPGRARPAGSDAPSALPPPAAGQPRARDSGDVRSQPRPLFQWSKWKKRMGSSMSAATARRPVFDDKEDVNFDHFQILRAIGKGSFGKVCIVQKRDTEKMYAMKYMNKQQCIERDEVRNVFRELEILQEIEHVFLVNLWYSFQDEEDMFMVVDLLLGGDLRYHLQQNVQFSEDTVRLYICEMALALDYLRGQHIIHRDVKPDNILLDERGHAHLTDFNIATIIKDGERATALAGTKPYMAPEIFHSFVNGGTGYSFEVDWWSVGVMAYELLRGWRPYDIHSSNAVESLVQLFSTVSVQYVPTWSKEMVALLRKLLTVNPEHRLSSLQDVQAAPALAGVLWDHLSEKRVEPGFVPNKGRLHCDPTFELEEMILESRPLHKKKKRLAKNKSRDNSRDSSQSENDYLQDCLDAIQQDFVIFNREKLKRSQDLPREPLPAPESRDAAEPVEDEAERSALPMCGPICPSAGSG

[15] = target: MAP kinase-interacting serine/threonine-protein kinase 2 (Homo sapiens) (UniProt Q9HBH9); experiment: Inhibition of MKNK2 (unknown origin) at 1 uM by Ambit Kinomescan binding assay relative to control; values are per cent of control

CNc1cc(Oc2cc(C(=O)Nc3cc(N4CCN(C)CC4)cc(C(F)(F)F)c3)ccc2C)ncn1
inhibition [1]: 25% | inhibition [2]: -3.5% | inhibition [3]: 39.1% | inhibition [4]: 16%

CCN1CCN(Cc2ccc(NC(=O)c3ccc(C)c(Oc4ccnc5[nH]ccc45)c3)cc2C(F)(F)F)CC1
inhibition [5]: 12% | inhibition [6]: inactive | inhibition [7]: inactive | inhibition [8]: inactive | inhibition [9]: 34.6%

CCN1CCN(Cc2ccc(NC(=O)c3ccc(C)c(/C=C/c4cnc5[nH]ccc5c4OC)c3)cc2C(F)(F)F)CC1
inhibition [10]: 59% | inhibition [11]: 68% | inhibition [12]: 25.3% | inhibition [13]: 30.2% | inhibition [14]: -4.2% | residual activity [15]: 48%
